# Scp1 inh: blocks human Scp-1 phosphatase activity; 340,000 tested, 0.88% active; Q9GZU7; inhibition, % at 20 µM; Recombinant Scp1, phosphopeptide, malachite green phosphate absorbance;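 active = inhibition above about 50% at 20 µM, limit read from the data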
#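 Incubation: 45 min enzyme reaction at room temperature / System: truncated SCP-1 phosphatase (76-261aa) / Reagent: Phospho 17-mer peptide substrate / Buffer or medium: Acidic Tris acetate buffer with magnesium and detergent / Signal: absorbance at 630 nm / Doses: one concentration, 20 µM, with 1.0% DMSO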
# PP1 counter: PP1-alpha (human) inhibition in PP5 counter-screen; P62136; purified PP1alpha, OMFP fluorescence; inhibition, % at 6.7 µM; 320,000 tested, 0.9% active;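 active = inhibition above the mean inhibition of all tested compounds plus 3 SD, computed separately for each screening campaign, cut at about 15% in these data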
# STEP inh: blocks human striatal-enriched tyrosine phosphatase | recombinant STEP, OMFP fluorogenic substrate, fluorescence | inhibition, % at 20 µM | AID 588621 | 360,000 tested, 0.25% active;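 active = inhibition at 20 µM, scaled per plate between control wells, above about 37%, limit read from the data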
#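 Assay system: isolated STEP enzyme / Timing: 20 min at room temperature, dark / Doses: 20 µM, 1% DMSO / Technique: fluorescence intensity, excitation 480 nm, emission 540 nm / Reagent: fluorogenic phosphatase substrate OMFP at 25 µM final / Measure: percent inhibition scaled to no-enzyme and uninhibited-enzyme controls, plate-pattern corrected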
# LMPTP block: blocks human LMPTP phosphatase. 360,000 tested, 0.22% active. recombinant LMPTP-A, OMFP fluorogenic substrate, fluorescence intensity. inhibition, % at 20 µM. AID 651560;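 active = compounds that cut the enzyme signal by at least half of the control window in the single-dose screen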
# Target sequence (P24666 whole entry, looked up): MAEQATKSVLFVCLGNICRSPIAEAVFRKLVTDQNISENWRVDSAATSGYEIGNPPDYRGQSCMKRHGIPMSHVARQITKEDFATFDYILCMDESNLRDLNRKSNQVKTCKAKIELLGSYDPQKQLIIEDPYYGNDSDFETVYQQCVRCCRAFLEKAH
#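 Assay system: LMPTP-A, protein tyrosine phosphatase of low molecular weight / Medium: pH 6.0 Bis-Tris buffer with DTT and Triton X-100 / Schedule: 50 min enzyme reaction at room temperature, protected from light / Measured by: endpoint fluorescence intensity from OMFP dephosphorylation / Read-out basis: % inhibition relative to no-enzyme and uninhibited control wells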
# PP5 primary: PP5 (human) phosphatase inhibition | P53041 | purified PP5c, OMFP substrate fluorescence | inhibition, % at 6.7 µM | 320,000 tested, 0.18% active | AID 1987;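 active = inhibition above the campaign's mean inhibition across all tested compounds plus 3 SD, cut at about 9.5% in these data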
# Target sequence (P53041 whole entry, looked up): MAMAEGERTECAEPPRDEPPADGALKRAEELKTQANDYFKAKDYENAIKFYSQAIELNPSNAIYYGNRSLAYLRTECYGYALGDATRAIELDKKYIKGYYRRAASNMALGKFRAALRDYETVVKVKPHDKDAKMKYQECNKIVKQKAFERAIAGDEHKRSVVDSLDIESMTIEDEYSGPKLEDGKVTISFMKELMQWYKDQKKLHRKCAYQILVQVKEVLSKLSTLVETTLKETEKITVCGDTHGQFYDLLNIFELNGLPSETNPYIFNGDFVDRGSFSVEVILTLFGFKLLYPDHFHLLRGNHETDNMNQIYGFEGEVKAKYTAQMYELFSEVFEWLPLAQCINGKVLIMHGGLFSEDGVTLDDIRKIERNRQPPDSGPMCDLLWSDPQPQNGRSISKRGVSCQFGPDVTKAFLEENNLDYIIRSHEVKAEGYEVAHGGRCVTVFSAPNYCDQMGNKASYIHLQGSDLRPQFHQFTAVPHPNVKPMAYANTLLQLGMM
# PP1 inh confirm: confirmation of human PP1 phosphatase inhibitors. shares compounds with PP1 counter. purified PP1alpha, OMFP substrate fluorescence. inhibition, % at 6.7 µM. 1,900 tested, 52% active;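 active = mean PP1 inhibition above a set limit taken from the earlier primary screen, cut at about 15% in these data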
# PP5 counter: inhibits human PP5 phosphatase in PP1 counter-screen | inhibition, % at 6.7 µM | purified PP5c, OMFP fluorescence | shares compounds with PP1 counter | 1,900 tested, 4% active | AID 2360;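 active = mean PP5 inhibition over triplicate wells above about 9.5% taken from the earlier PP1 screen, limit read from the data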
# Scp1 confirm: confirmation of human Scp-1 phosphatase inhibitors | shares compounds with Scp1 inh | recombinant SCP-1 catalytic domain, phosphate release, malachite green absorbance | 2,500 tested, 61% active | inhibition, % at 20 µM
# Scp-1 MG ctr: interferes with malachite green readout, flagging false Scp-1 hits; shares compounds with Scp1 inh; Colorimetric interference counterscreen, malachite green absorbance 630 nm; apparent inhibition (interference), % at 20 µM; 2,500 tested, under 10 active; AID 540313;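 note: compounds added after enzyme reaction finished so only phosphate colour detection is probed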
# Scp-1 Tm shift: validation of human Scp-1 inhibitors by thermal shift binding. AID 540329. shares compounds with Scp1 inh. 1,500 tested, 25% active. Recombinant SCP1, Sypro Orange thermal shift Tm. thermal shift relative to vanadate control, % at 40 µM;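 active = substances whose mean melting-temperature shift, as a percentage of the reference inhibitor's shift, reaches about 5.3%, limit read from the data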
# Hits are given with their value; – = inactive; · = no result given. Most compounds without a hit are left out; they make up all but 1.9% or so of the library.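 Rule for the calls, unless noted: active = inhibition of at least 30% at 20 µM; inactive = the rest.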
SMILES,Scp1 inh,PP1 counter,STEP inh,LMPTP block,PP5 primary,PP1 inh confirm,PP5 counter,others
COc1cccc(NC(=O)c2cc(-c3ccco3)nc3ccccc23)c1,66.1,17.9,–,–,–,–,–,Scp1 confirm=31.4;Scp-1 MG ctr=–;Scp-1 Tm shift=–
COc1ccc2c(Cl)c(C(=O)N/N=C/c3ccc4c(c3)OCO4)sc2c1,–,19.5,–,–,–,48.2,–,
O=C(Nc1nc(-c2ccccn2)cs1)c1cc(S(=O)(=O)N2CCOCC2)ccc1F,–,–,–,–,–,·,·,
CCC(C)/C(C)=N/NC(=O)c1ccccc1OCCOc1ccccc1 (stereo not drawn),–,–,–,–,–,·,·,
O=C(Nc1ccc(N2CCCCC2)c(S(=O)(=O)Nc2ccccc2Cl)c1)c1cccnc1,–,·,–,–,·,·,·,
O=C1CC(c2ccccc2)=NN1c1nc(-c2ccccc2)cs1,–,20.2,–,–,–,–,–,
O=C(c1ccco1)N1CCN(c2ncnc3c2nnn3Cc2ccccc2Cl)CC1,–,41,–,–,–,44,–,
CCCN1CCC(N2CCN(c3ccc([N+](=O)[O-])cc3)CC2)CC1,–,–,–,–,–,·,·,
Cc1cccc(NC(=O)Cn2c(O)c(N=NC(=O)c3ccccc3O)c3ccccc32)c1,88.2,35.0,–,–,–,27.5,–,Scp1 confirm=85.6;Scp-1 MG ctr=–;Scp-1 Tm shift=–
Cc1noc(C)c1NC(=O)N(C)C[C@H]1Oc2c(NC(=O)NC(C)C)cccc2C(=O)N([C@H](C)CO)C[C@@H]1C,–,·,–,–,·,·,·,
CCCc1[nH]n(-c2nc3ccccc3s2)c(=O)c1C=NCCN1CCOCC1,–,19.6,–,–,–,–,–,
CCOc1ccc2[nH]c(=O)c(CN(CC3COCCO3)C(=O)C3CC3)cc2c1 (stereo not drawn),–,–,–,–,–,·,·,
CCOC(=O)c1c(NC(=O)COC(=O)c2ccc(NC(=O)CC#N)cc2)sc(C(=O)NC)c1C,57.6,19.7,–,–,–,–,–,Scp1 confirm=61.6;Scp-1 MG ctr=–;Scp-1 Tm shift=–
O=C(NNC(=S)Nc1ccc(Cl)c(Cl)c1)c1ccccn1,–,20.8,–,–,–,24.1,–,
CC(C)(CS(=O)(=O)[O-])NC(=O)CC[N+](C)(C)CCO,60.0,70.5,51.7,–,–,55.8,–,Scp1 confirm=43.1;Scp-1 MG ctr=–;Scp-1 Tm shift=–
Cc1cc(OCC(=O)NCC2CCC(C(=O)O)CC2)c2c(C)c(Cc3ccccc3)c(=O)oc2c1 (stereo not drawn),–,–,–,–,–,·,·,
Cc1cc(C)cc(NC(=O)CS(=O)(=O)c2cccc3nsnc23)c1,–,–,–,–,–,·,·,
CN(c1ccccc1)S(=O)(=O)c1ccc(C(=O)Nc2nnc(-c3ccco3)o2)cc1,–,22,–,–,–,20,–,
NC(=O)NNc1ncc(C(F)(F)F)cc1Cl,–,–,–,–,–,·,·,
COc1ccccc1CN1Cc2cccc3c2[C@@H](CC1=O)[C@H](O)[C@H](O)C3,–,–,–,–,–,·,·,
Cc1ccc(C)c(CN2C(=O)C3CCCN3c3ccc(S(=O)(=O)N4CCOCC4)cc32)c1 (stereo not drawn),·,22,·,·,–,22,–,
CC(=O)c1cccc(NC(=O)c2cc(-c3ccco3)nc3ccccc23)c1,–,–,–,–,–,·,·,
O=C(CSc1ccc2nnc(-c3ccc(Cl)cc3)n2n1)N1CCCc2ccccc21,–,24,–,–,–,–,–,
COC(=O)c1ccccc1NC(=O)CSc1nc(N)cc(=O)[nH]1,56.7,26.2,–,–,–,–,–,Scp1 confirm=34.5;Scp-1 MG ctr=–;Scp-1 Tm shift=–
COc1cc(/C=C2\SC(N)=NC2=O)ccc1OCC(=O)Nc1ccc(C)cc1,–,21,–,–,–,18,–,
SMILES,Scp1 inh,PP1 counter,STEP inh,LMPTP block,PP5 primary,PP1 inh confirm,PP5 counter,others
COc1cc([N+](=O)[O-])cc(/C=N/NC(=O)C(C)Nc2cccc3ccccc23)c1O (stereo not drawn),–,23,–,–,–,33,–,
CCOCCCNC(=O)c1cccs1,–,–,–,–,–,·,·,
CCOc1ccc(NC(=O)CN(C)C(=O)c2cc(-c3ccco3)nc3ccccc23)cc1OCC,–,·,–,–,·,·,·,
CCn1c(=O)c(C(=O)Nc2ncccc2C)c(O)c2ccccc21,–,21,–,–,–,25,–,
COc1cc(CC(=O)NC(c2ccccc2)c2ccccc2)cc(OC)c1OC,–,–,–,–,–,·,·,
Cc1ccc(Cn2nnc3c(=O)[nH]c(C4CCN(S(=O)(=O)Cc5ccccc5)CC4)nc32)cc1,–,–,–,–,–,·,·,
Cc1cc(C)c(NC(=O)CSc2nc3ccc(NC(=O)CSc4nnnn4Cc4ccccc4)cc3s2)c(C)c1,–,20,–,–,–,31,–,
CCCOc1cccc(C2C(C(=O)c3ccc(C)o3)=C(O)C(=O)N2CCN2CCOCC2)c1 (stereo not drawn),–,–,–,–,–,·,·,
Cc1ccc(NC(=O)CN(C)C(=O)c2cc(-c3ccco3)nc3ccccc23)cc1,75.7,28.5,–,–,–,–,–,Scp1 confirm=67.8;Scp-1 MG ctr=–;Scp-1 Tm shift=6.2
Oc1cccc(C(Nc2nccs2)c2ccc3cccnc3c2O)c1 (stereo not drawn),–,–,–,–,–,·,·,
CN(C)S(=O)(=O)c1ccc(Cl)c(NC(=O)CN2CCc3ccccc3C2)c1,–,–,–,–,–,·,·,
CC(=O)Nc1ccc(S(=O)(=O)N2CCCN(S(=O)(=O)c3ccc(C)cc3)CC2)cc1,–,–,–,–,–,·,·,
NC(=O)CC(NC(=O)c1ccc(Br)cc1)c1ccc(NCCc2ccc(F)cc2)c([N+](=O)[O-])c1 (stereo not drawn),–,25,–,–,–,26,–,
O=C(Nc1cc([N+](=O)[O-])ccc1O)c1cccc([N+](=O)[O-])c1,–,–,–,–,–,·,·,
CCOC(=O)c1ccc(/C=C2/C=C(c3ccccc3)N(c3ccc(Cl)c(C(=O)O)c3)C2=O)cc1,51.9,20.2,–,–,–,–,–,Scp1 confirm=72.4;Scp-1 MG ctr=–;Scp-1 Tm shift=–
O=C(COc1ccccc1Cl)Nc1ccc(N2CCCC2)cc1,–,28,–,–,–,–,–,
COc1cccc(NC(=S)NC(=O)/C=C/c2ccco2)c1,–,–,–,–,–,·,·,
